For experiment [1], the target named is Phosphatidylinositol 4,5-bisphosphate 3-kinase catalytic subunit alpha isoform (Homo sapiens, UniProt P42336). Nature of the experiment: Inhibition of human recombinant p110alpha. An outline of the steps:
(§1)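 Recombinant p110/p85 complexes (p110d/p85 commercial; p110a/p85 and p110b/p85 prepared in-house), 0.1 µg enzyme with 10 µg L-α-phosphatidylinositol in Tris-HCl pH 7.4/NaCl/EDTA buffer, 1% DMSO final. 1 h at room temperature, stopped with HCl. Lipids extracted, resolved by TLC, radiolabel quantified. Means of two experiments.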

The target in experiment [2] is Phosphatidylinositol 4,5-bisphosphate 3-kinase catalytic subunit beta isoform (Homo sapiens, UniProt P42338). The experiment is described as follows: Inhibition of human recombinant p110beta. In outline:
as §1

Experiment [3] concerns the target T1, Phosphatidylinositol 4,5-bisphosphate 3-kinase catalytic subunit delta isoform (Homo sapiens, UniProt O00329).
T1 sequence (O00329 whole entry): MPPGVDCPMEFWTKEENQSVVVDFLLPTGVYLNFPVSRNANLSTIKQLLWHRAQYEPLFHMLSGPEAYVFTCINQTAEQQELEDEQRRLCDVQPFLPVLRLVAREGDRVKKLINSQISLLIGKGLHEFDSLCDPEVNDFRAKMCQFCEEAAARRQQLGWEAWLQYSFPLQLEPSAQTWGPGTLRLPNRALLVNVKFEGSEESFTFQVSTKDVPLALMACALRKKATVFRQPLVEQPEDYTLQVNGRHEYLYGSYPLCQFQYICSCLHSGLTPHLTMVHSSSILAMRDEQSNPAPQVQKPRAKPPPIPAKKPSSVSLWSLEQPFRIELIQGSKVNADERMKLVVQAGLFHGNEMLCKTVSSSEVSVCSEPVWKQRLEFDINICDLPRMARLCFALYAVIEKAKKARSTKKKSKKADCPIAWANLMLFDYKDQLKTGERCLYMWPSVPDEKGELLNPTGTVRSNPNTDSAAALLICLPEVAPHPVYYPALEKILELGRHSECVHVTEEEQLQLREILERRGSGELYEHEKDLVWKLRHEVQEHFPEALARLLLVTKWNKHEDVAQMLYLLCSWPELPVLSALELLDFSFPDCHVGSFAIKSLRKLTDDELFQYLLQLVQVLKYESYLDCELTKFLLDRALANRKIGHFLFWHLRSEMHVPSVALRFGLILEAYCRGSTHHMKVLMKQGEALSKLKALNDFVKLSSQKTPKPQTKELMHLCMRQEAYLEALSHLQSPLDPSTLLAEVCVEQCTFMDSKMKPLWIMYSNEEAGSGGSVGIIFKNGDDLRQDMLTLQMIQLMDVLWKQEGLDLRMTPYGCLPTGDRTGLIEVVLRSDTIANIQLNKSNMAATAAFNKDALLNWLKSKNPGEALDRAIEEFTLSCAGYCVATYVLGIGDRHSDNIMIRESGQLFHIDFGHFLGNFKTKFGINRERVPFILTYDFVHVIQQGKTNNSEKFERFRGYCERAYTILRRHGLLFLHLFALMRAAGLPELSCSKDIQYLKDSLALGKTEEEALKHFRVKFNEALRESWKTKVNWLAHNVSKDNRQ
Nature of the experiment: Inhibition of human recombinant p110delta. In outline:
as §1

Experiment [4] is described as follows: Antiproliferative activity against human NZB5 cells. In kind it is functional, cell-based. In outline:
(§2)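 Early-passage human cancer cell lines grown in alpha-modified MEM with insulin, transferrin, selenite and 5% FBS; 1000 cells per well. Drug added in 10-fold concentration steps up to 20 µM; incubated five days under 5% O2, 5% CO2, 90% N2. [3H]thymidine (0.04 µCi/well) added for the last 6 h, incorporation counted. Duplicates per dose; IC50 from exponential least-squares fit.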

Experiment [5] is described as follows: Antiproliferative activity against human NZOV9 cells. The format is functional, cell-based. In outline: as §2

Sequence of Phosphatidylinositol 4,5-bisphosphate 3-kinase catalytic subunit alpha isoform (P42336 whole entry, canonical isoform): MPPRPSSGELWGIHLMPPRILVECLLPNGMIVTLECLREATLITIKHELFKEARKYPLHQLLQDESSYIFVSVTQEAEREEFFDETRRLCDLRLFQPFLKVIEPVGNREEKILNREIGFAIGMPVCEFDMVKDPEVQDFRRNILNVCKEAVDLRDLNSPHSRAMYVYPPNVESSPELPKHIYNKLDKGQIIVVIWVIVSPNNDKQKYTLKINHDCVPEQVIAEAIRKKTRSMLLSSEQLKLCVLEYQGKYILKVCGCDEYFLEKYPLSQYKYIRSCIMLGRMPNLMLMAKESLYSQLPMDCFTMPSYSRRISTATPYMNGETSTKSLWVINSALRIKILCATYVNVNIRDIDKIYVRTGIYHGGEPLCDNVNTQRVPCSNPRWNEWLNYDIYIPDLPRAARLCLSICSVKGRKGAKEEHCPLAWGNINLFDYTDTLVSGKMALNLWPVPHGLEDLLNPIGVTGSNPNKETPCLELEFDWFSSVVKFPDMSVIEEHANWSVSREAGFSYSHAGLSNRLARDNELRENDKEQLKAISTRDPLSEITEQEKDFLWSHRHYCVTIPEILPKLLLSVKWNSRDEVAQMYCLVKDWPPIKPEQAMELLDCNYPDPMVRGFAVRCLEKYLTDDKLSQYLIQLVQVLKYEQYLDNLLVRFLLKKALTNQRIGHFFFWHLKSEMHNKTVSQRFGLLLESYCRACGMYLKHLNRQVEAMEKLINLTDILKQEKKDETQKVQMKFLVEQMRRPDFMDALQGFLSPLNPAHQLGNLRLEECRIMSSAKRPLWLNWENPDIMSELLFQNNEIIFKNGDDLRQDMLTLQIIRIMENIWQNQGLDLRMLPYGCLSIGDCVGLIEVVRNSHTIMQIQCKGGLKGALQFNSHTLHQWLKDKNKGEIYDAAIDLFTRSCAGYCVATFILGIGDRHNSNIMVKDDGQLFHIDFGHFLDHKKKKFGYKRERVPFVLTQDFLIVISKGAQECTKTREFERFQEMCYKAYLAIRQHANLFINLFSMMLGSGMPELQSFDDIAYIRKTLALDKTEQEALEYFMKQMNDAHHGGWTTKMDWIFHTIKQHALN
Sequence of Phosphatidylinositol 4,5-bisphosphate 3-kinase catalytic subunit beta isoform (P42338 whole entry, canonical isoform): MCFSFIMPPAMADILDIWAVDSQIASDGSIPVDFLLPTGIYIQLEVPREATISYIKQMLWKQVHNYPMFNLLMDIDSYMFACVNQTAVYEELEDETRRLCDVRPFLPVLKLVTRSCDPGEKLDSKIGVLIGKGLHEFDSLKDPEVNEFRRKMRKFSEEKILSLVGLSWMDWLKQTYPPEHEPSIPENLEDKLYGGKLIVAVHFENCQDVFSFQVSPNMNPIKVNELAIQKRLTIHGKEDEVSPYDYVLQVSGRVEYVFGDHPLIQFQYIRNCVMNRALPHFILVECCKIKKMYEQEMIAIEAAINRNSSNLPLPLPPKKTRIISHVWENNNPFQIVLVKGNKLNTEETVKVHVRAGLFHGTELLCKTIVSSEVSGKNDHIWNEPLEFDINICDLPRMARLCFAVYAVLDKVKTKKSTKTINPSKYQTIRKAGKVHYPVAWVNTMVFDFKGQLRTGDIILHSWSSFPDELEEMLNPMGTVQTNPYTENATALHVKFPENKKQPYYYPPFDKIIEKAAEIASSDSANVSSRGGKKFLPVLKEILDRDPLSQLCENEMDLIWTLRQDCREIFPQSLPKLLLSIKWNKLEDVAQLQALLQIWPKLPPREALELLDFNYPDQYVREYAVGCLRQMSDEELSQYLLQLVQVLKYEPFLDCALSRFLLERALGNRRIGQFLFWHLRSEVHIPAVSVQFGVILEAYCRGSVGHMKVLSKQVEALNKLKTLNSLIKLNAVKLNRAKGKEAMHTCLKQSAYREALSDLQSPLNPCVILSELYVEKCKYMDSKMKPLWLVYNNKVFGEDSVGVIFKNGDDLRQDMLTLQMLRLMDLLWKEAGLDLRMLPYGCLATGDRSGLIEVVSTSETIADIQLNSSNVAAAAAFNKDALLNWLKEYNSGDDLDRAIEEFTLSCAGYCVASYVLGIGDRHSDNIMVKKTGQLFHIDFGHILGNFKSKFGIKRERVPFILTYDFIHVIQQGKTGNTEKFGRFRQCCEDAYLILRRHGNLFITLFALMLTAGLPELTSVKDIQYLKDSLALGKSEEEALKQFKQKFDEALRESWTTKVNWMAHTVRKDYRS

`Cc1ccc([N+](=O)[O-])cc1S(=O)(=O)N(C)/N=C/c1cnc2ccccn12`: the IC50 (commonly the midpoint of a concentration-inhibition curve) in experiment [1] was 0.86 µM; in experiment [2], more than 10 µM; in experiment [3] it was 5.4 µM; in experiment [4], 0.35 µM; in experiment [5], 0.68 µM.

`Cc1ccc([N+](=O)[O-])cc1S(=O)(=O)N(C)/N=C/c1cnc2n1CCCC2`: the IC50 in experiment [1] was more than 10 µM; in experiment [2] it was more than 10 µM; in experiment [3], more than 10 µM; in experiment [4], 10 µM; in experiment [5], 10 µM.

As for `Cc1ccc([N+](=O)[O-])cc1S(=O)(=O)N(C)/N=C/c1ncn2ccccc12`, the IC50 is more than 10 µM in experiment [1], more than 10 µM in experiment [2], more than 10 µM in experiment [3] and 3.3 µM in experiment [4].

`Cc1ccc([N+](=O)[O-])cc1S(=O)(=O)N(C)/N=C/c1cn(C)c2ccccc12`: the IC50 in experiment [1] is more than 10 µM; in experiment [2], more than 10 µM; in experiment [3], more than 10 µM; in experiment [4], 15 µM; in experiment [5], more than 20 µM.

For `Cc1ccc([N+](=O)[O-])cc1S(=O)(=O)N(C)/N=C/c1cnc2ccccc2c1`, the half-maximal inhibitory concentration (IC50) was more than 10 µM in experiment [1]; more than 10 µM in experiment [2]; more than 10 µM in experiment [3]; 3 µM in experiment [4]; 6 µM in experiment [5].

For `Cc1ccc([N+](=O)[O-])cc1S(=O)(=O)N(C)/N=C/c1cncc2ccccc12`, the half-inhibitory concentration (IC50) is 0.8 µM in experiment [1]; more than 10 µM in experiment [2]; 3.6 µM in experiment [3]; 0.89 µM in experiment [4]; 0.5 µM in experiment [5].

For `Cc1ccc([N+](=O)[O-])cc1S(=O)(=O)N(C)/N=C/c1cncc2ccc(Br)cc12`, the IC50 was 2.2 µM in experiment [1]; more than 10 µM in experiment [2]; 9 µM in experiment [3]; 5.1 µM in experiment [4]; 4.2 µM in experiment [5].

Consider `Cc1ccc([N+](=O)[O-])cc1S(=O)(=O)N(C)/N=C/c1onc2ccccc12`, for which the concentration for half-maximal inhibition (IC50) is 5 µM in experiment [1]; more than 10 µM in experiment [2]; more than 10 µM in experiment [3]; 3.9 µM in experiment [4]; 3.3 µM in experiment [5].

As to `Cc1ccc([N+](=O)[O-])cc1S(=O)(=O)N(C)/N=C/c1coc2ccccc12`, the concentration for half-maximal inhibition (IC50) in experiment [1] was more than 10 µM; in experiment [2], more than 10 µM; in experiment [3], more than 10 µM; in experiment [4], 12 µM; in experiment [5], 8.5 µM.

For the compound `Cc1ccc([N+](=O)[O-])cc1S(=O)(=O)N(C)/N=C/c1cnc2ccc(Br)cn12`, the IC50 in experiment [4] is 0.069 µM.

Take `Cc1ccc([N+](=O)[O-])cc1S(=O)(=O)N(C)/N=C/c1ncc2ccccn12`: the concentration for half-maximal inhibition (IC50) in experiment [1] was more than 10 µM; in experiment [2], more than 10 µM; in experiment [3], more than 10 µM; in experiment [4], 2.1 µM; in experiment [5], 1.2 µM.

Consider `Cc1ccc([N+](=O)[O-])cc1S(=O)(=O)N(C)/N=C/c1ccnc2ccccc12`, for which the 50% inhibitory concentration (IC50) in experiment [1] was 2.3 µM; in experiment [2], more than 10 µM; in experiment [3], more than 10 µM; in experiment [4], 1.5 µM; in experiment [5], 0.8 µM.

`Cc1ccc([N+](=O)[O-])cc1S(=O)(=O)N(C)/N=C/c1cncc2cc(Br)ccc12`: the IC50 was more than 10 µM in experiment [1]; more than 10 µM in experiment [2]; more than 10 µM in experiment [3]; 6.6 µM in experiment [4]; 11 µM in experiment [5].

With `Cc1ccc([N+](=O)[O-])cc1S(=O)(=O)N(C)/N=C/c1cncc2c(Br)cccc12`, the half-maximal inhibitory concentration (IC50) in experiment [1] is more than 10 µM; in experiment [2], more than 10 µM; in experiment [3] it was more than 10 µM; in experiment [4] it was 5.7 µM; in experiment [5] it was 12 µM.

Regarding `Cc1ccc([N+](=O)[O-])cc1S(=O)(=O)N(C)/N=C/c1cncn1C`, the concentration for half-maximal inhibition (IC50) was more than 10 µM in experiment [1]; more than 10 µM in experiment [2]; more than 10 µM in experiment [3]; more than 20 µM in experiment [4]; more than 20 µM in experiment [5].

In the case of `Cc1ccc([N+](=O)[O-])cc1S(=O)(=O)N(C)/N=C/c1csc2ccccc12`, the IC50 was more than 10 µM in experiment [1]; more than 10 µM in experiment [2]; more than 10 µM in experiment [3]; more than 20 µM in experiment [4]; more than 20 µM in experiment [5].

As for `Cc1ccc([N+](=O)[O-])cc1S(=O)(=O)N(C)/N=C/c1cccc2ccccc12`, the IC50 is more than 10 µM in experiment [1]; more than 10 µM in experiment [2]; more than 10 µM in experiment [3]; more than 20 µM in experiment [4]; more than 20 µM in experiment [5].
